{"data": "Measured values pooled from the literature", "cell line": "SK-OV-3", "note": "Protocols differ between the studies behind these lines."}
{"Structure (SMILES)": "COc1cc(CNC(=O)CCCC/C=C/C(C)C)ccc1OCc1cn(-c2ccc(C#N)cc2)nn1", "read-out": "cell growth or viability", "method": "SRB", "measurement": "IC50", "value": "32.5 µM"}
{"Structure (SMILES)": "COc1ccc(C(=O)/C=C/c2ccc(Cl)c(Cl)c2)cc1S(N)(=O)=O", "read-out": "cell growth or viability", "method": "SRB", "concentration": "10 µM", "measurement": "inhibition", "value": "48%"}
{"Structure (SMILES)": "NC(=O)c1cccc2cn(-c3ccc([C@@H]4CCCNC4)cc3)nc12", "read-out": "colony formation", "measurement": "IC50", "value": "5.34 µM"}
{"Structure (SMILES)": "COc1cccc(Oc2ccccc2NC(=O)CNC(=O)c2cccc3ccccc23)c1", "read-out": "cell growth or viability", "method": "SRB", "time": "48 h", "measurement": "GI50", "value": "490 nM"}
{"Structure (SMILES)": "COc1ccc(-c2ccc(-c3ccc(C(=N)N)nc3)s2)cc1", "read-out": "cell growth or viability", "method": "SRB", "measurement": "GI50", "value": "1700 nM"}
{"Structure (SMILES)": "CC(C)C[C@H](NC(=O)[C@H](Cc1ccccc1)NC(=O)c1cnccn1)B(O)O", "read-out": "cell growth or viability", "method": "ATP luminescence", "measurement": "IC50", "value": "0.025 µM"}
{"Structure (SMILES)": "CC(=O)OC[C@H]1O[C@@H]([S-])[C@H](OC(C)=O)[C@@H](OC(C)=O)[C@@H]1OC(C)=O.CCP(CC)CC.[Au+]", "read-out": "cell growth or viability", "method": "resazurin", "measurement": "IC50", "value": "2.67 µM"}
{"Structure (SMILES)": "S=C([S][Au-][P+](CCCCCC[P+]([Au-][S]C(=S)n1cccn1)(c1ccccc1)c1ccccc1)(c1ccccc1)c1ccccc1)n1cccn1", "read-out": "cell growth or viability", "measurement": "GI50", "value": "2060 nM"}
{"Structure (SMILES)": "O=C1Nc2ccccc2C1=NNc1nnc2n1N=C(c1ccccc1)CS2", "read-out": "cell growth or viability", "method": "SRB", "concentration": "10 µM", "measurement": "inhibition", "value": "11%"}
{"Structure (SMILES)": "OCc1ccc2c(c1C#Cc1ccc(O)cc1)C(c1ccc(O)cc1)(c1ccc(O)cc1)c1cc(O)ccc1-2", "read-out": "cell growth or viability", "method": "MTT", "time": "48 h", "measurement": "IC50", "value": "> 50 µM"}
{"Structure (SMILES)": "COc1ccc(C(=O)/C=C/c2cccc(Cl)c2)cc1S(N)(=O)=O", "read-out": "cell growth or viability", "method": "SRB", "time": "48 h", "measurement": "GI50", "value": "6200 nM"}
{"Structure (SMILES)": "COc1cccc2c1C(=O)c1c(O)c3c(c(O)c1C2=O)C[C@@](O)(C(=O)CO)C[C@@H]3O[C@H]1C[C@H](N)[C@H](O)[C@H](C)O1", "read-out": "cell growth or viability", "method": "SRB", "measurement": "IC50", "value": "25.8 µM"}
{"Structure (SMILES)": "COc1ccc(C(=O)/C=C/c2cccnc2)cc1S(N)(=O)=O", "read-out": "cell growth or viability", "method": "SRB", "time": "48 h", "measurement": "GI50", "value": "16600 nM"}
{"Structure (SMILES)": "C#C[C@@]1(O)[C@@H](CO)O[C@@H](n2cc(Cl)c3c(N)ncnc32)[C@@H]1O", "read-out": "cell growth or viability", "method": "SRB", "measurement": "GI50", "value": "119 nM"}
{"Structure (SMILES)": "COc1ccc(C(=O)/C=C/c2ccc3ccccc3c2)cc1S(N)(=O)=O", "read-out": "cell growth or viability", "method": "SRB", "concentration": "10 µM", "measurement": "inhibition", "value": "77%"}
{"Structure (SMILES)": "C[C@]12CC[C@@H]3c4ccc(O)cc4CC[C@H]3[C@@H]1CC[C@@H]2O", "read-out": "cell growth or viability", "method": "ATP luminescence", "time": "72 h", "measurement": "EC90", "value": "56.8 µM"}
{"Structure (SMILES)": "COc1ccc(C(=O)/C=C/c2ccccc2Br)cc1S(N)(=O)=O", "read-out": "cell growth or viability", "method": "SRB", "concentration": "10 µM", "measurement": "inhibition", "value": "30%"}
{"Structure (SMILES)": "O=C(c1cc(Cc2n[nH]c(=O)c3ccccc23)ccc1F)N1CCN(C(=O)C2CC2)CC1", "read-out": "colony formation", "measurement": "IC50", "value": "2.63 µM"}
